ChEMBL document CHEMBL3259688, “Synthesis and structure-activity relationship studies of conformationally flexible tetrahydroisoquinolinyl triazole carboxamide and triazole substituted benzamide analogues as σ2 receptor ligands” (J Med Chem, 2014)

Molecular target: Sigma non-opioid intracellular receptor 1 (Homo sapiens, UniProt Q99720)
Assay: Binding affinity to sigma-1 receptor (unknown origin)
Settings: not given

Sigma non-opioid intracellular receptor 1 (Homo sapiens, UniProt Q99720), sequence (Q99720 whole entry): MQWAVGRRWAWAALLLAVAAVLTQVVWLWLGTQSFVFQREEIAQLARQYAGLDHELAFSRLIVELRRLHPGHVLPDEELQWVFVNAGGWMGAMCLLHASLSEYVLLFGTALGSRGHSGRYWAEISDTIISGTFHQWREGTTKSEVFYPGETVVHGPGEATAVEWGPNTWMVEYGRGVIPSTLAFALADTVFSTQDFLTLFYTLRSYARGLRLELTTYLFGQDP

Which Ki does the source give for `CN1CC[C@]2(c3cccc(O)c3)CC/C(=C/c3ccccc3)[C@@H]1C2` here?
Its Ki is 3060 nM.

For `CN1CC[C@]2(c3cccc(O)c3)CC/C(=C/c3ccc(Cl)c(Cl)c3)[C@@H]1C2`, which Ki is on record?
Its Ki is 7460 nM.

Molecular target: not listed separately
Assay: Binding affinity to sigma-2 receptor (unknown origin)
Parameters: species or system Homo sapiens
Settings: not given

For `Fc1ccc(-n2cc(CCCCN3CCC4(CC3)OCc3ccccc34)c3ccccc32)cc1` [SIRAMESINE], which Ki is on record?
Its Ki is 0.12 nM.

Which Ki does the source give for `CN1CC[C@]2(c3cccc(O)c3)CC/C(=C/c3ccccc3)[C@@H]1C2` here?
The Ki was 16.5 nM.

For `CN1CC[C@]2(c3cccc(O)c3)CC/C(=C/c3ccc(Cl)c(Cl)c3)[C@@H]1C2`, which Ki is on record?
Its Ki is 13.4 nM.

Organism: Homo sapiens
Assay: Selectivity ratio of Ki for sigma-1 receptor (unknown origin) to Ki for sigma-2 receptor (unknown origin)
Settings: not given

With `CN1CC[C@]2(c3cccc(O)c3)CC/C(=C/c3ccccc3)[C@@H]1C2` as the compound, how does the Ratio Ki read?
The Ratio Ki was 185.

Which Ratio Ki does the source give for `CN1CC[C@]2(c3cccc(O)c3)CC/C(=C/c3ccc(Cl)c(Cl)c3)[C@@H]1C2` here?
The Ratio Ki was 557.

Tested on: not listed separately
Assay: Lipophilicity, log P of the compound
Format: physicochemical
Settings: octanol/water

For `Fc1ccc(-n2cc(CCCCN3CCC4(CC3)OCc3ccccc34)c3ccccc32)cc1` [SIRAMESINE], which logP is on record?
Its logP is 6.07.

Which logP does the source give for `CN1CC[C@]2(c3cccc(O)c3)CC/C(=C/c3ccccc3)[C@@H]1C2` here?
The logP was 3.22.

Which logP does the source give for `COc1cc2c(cc1OC)CN(CCCCNC(=O)c1cc(C)ccc1OCCF)CC2` here?
Its logP is 3.74.

With `COc1cc2c(cc1OC)CN(CCCCNC(=O)c1cc(C)ccc1OC)CC2` as the compound, how does the logP read?
Its logP is 3.55.

For `CN1CC[C@]2(c3cccc(O)c3)CC/C(=C/c3ccc(Cl)c(Cl)c3)[C@@H]1C2`, which logP is on record?
The logP was 4.34.

Which logP does the source give for `COc1cc2c(cc1OC)CN(CCCCNC(=O)c1cc(I)ccc1OCCF)CC2` here?
The logP was 4.61.

Which logP does the source give for `COc1cccc2c1CCCC2CCCN1CCN(C2CCCCC2)CC1` (centres undefined) here?
Its logP is 5.

Tested on: not listed separately
Assay: Displacement of [3H]DTG from sigma-2 receptor in human MCF7 cell membranes after 120 mins
Settings: not given

Which Ki does the source give for `COc1cccc2c1CCCC2CCCN1CCN(C2CCCCC2)CC1` (centres undefined) here?
The Ki was 0.28 nM.

Tested on: not listed separately
Assay: Antagonist activity at sigma-2 receptor in mouse EMT6 cells assessed as inhibition of cell proliferation after 24 hrs by MTS assay
Format: cell-based
Settings: EMT6, 24 h
Procedure, shortened: (§1)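 EMT-6 mouse breast cancer cells grown in DMEM with 10% FBS and penicillin/streptomycin at 37 °C, 5% CO2. Seeded at 5 × 10^3 cells/well 24 h before dosing; serial dilutions from DMSO stocks, final DMSO ≤1.0%. Exposure 24 or 48 h, then MTS reagent 1–2 h at 37 °C, absorbance 490 nm vs untreated cells. EC50 from dose–response curves; triplicate wells, mean ± SEM of three independent experiments.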

For `Fc1ccc(-n2cc(CCCCN3CCC4(CC3)OCc3ccccc34)c3ccccc32)cc1` [SIRAMESINE], which EC50 is on record?
Its EC50 is 14900 nM.

With `COc1ccc(-n2cc(C(=O)NCCCCN3CCc4cc(OC)c(OC)cc4C3)nn2)cc1` as the compound, how does the EC50 read?
Its EC50 is over 200000 nM.

Molecular target: Sigma non-opioid intracellular receptor 1 (Mus musculus, UniProt O55242)
Sequence (O55242 whole entry): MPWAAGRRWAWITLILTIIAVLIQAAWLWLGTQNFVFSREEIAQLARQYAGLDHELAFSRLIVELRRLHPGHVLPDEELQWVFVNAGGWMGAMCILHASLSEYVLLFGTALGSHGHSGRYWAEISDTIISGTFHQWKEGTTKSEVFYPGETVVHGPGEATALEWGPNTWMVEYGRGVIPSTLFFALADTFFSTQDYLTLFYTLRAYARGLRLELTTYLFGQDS
Assay: Displacement of 5-bromo-N-(4-(3,4-dihydro-6,7-dimethoxyisoquinolin-2(1H)-yl)butyl)-2,3-dimethoxybenzamide from sigma-1 receptor in mouse EMT6 cell membranes after 60 mins by Scatchard plot analysis
Settings: not given

Which Ki does the source give for `COc1cc2c(cc1OC)CN(CCCCNC(=O)c1cc(C)ccc1OCCF)CC2` here?
The Ki was 330 nM.

For `COc1cc2c(cc1OC)CN(CCCCNC(=O)c1cc(C)ccc1OC)CC2`, which Ki is on record?
The Ki was 3080 nM.

For `COc1cc2c(cc1OC)CN(CCCCNC(=O)c1cc(I)ccc1OCCF)CC2`, which Ki is on record?
The Ki was 1300 nM.

Tested on: not listed separately
Assay: Displacement of 5-bromo-N-(4-(3,4-dihydro-6,7-dimethoxyisoquinolin-2(1H)-yl)butyl)-2,3-dimethoxybenzamide from sigma-2 receptor in mouse EMT6 cell membranes after 60 mins by Scatchard plot analysis
Settings: not given

With `COc1cc2c(cc1OC)CN(CCCCNC(=O)c1cc(C)ccc1OCCF)CC2` as the compound, how does the Ki read?
The Ki was 6.59 nM.

For `COc1cc2c(cc1OC)CN(CCCCNC(=O)c1cc(I)ccc1OCCF)CC2`, which Ki is on record?
The Ki was 1.06 nM.

Tested on: EMT6
Assay: Selectivity ratio of Ki for sigma-1 receptor in mouse EMT6 cell membranes to Ki for sigma-2 receptor in mouse EMT6 cell membranes
Format: cell-based
Settings: not given

Which Ratio Ki does the source give for `COc1cc2c(cc1OC)CN(CCCCNC(=O)c1cc(C)ccc1OCCF)CC2` here?
Its Ratio Ki is 48.

Molecular target: Sigma non-opioid intracellular receptor 1 (Cavia porcellus, UniProt Q60492)
Sequence (Q60492 whole entry): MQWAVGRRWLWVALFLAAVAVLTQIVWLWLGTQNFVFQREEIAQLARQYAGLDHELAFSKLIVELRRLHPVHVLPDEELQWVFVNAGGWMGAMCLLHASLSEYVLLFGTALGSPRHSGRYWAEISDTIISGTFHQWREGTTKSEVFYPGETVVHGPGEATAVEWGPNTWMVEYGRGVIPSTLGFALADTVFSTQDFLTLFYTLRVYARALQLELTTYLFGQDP
Assay: Displacement of (+)-[3H]pentazocine from sigma-1 receptor in guinea pig brain membrane homogenate after 90 mins by liquid scintillation counting analysis
Format: cell membranes
Settings: not given
Procedure, shortened: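 Nonspecific binding with cold haloperidol. Compounds from DMSO or ethanol, diluted in 50 mM Tris-HCl, 150 mM NaCl, 100 mM EDTA, pH 7.4. Stopped with ice-cold 10 mM Tris-HCl/150 mM NaCl pH 7.4, filtered on fiberglass, washed, scintillation counted.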

Which Ki does the source give for `COc1cc2c(cc1OC)CN(CCCCNC(=O)c1cn(Cc3cccc(OCCF)c3)nn1)CC2` here?
The Ki was 46300 nM.

For `COc1cc2c(cc1OC)CN(CCCCNC(=O)c1cc(-n3cc(CN(C)C)nn3)ccc1OCCF)CC2`, which Ki is on record?
The Ki was 21900 nM.

Which Ki does the source give for `COc1ccccc1Cn1cc(C(=O)NCCCCN2CCc3cc(OC)c(OC)cc3C2)nn1` here?
Its Ki is 20600 nM.

Which Ki does the source give for `COc1cccc(-n2cc(C(=O)NCCCCN3CCc4cc(OC)c(OC)cc4C3)nn2)c1` here?
The Ki was 20200 nM.

Which Ki does the source give for `COc1cccc(Cn2cc(C(=O)NCCCCN3CCc4cc(OC)c(OC)cc4C3)nn2)c1` here?
Its Ki is 12700 nM.

With `COc1cc2c(cc1OC)CN(CCCCNC(=O)c1cn(-c3ccc(OCCF)cc3)nn1)CC2` as the compound, how does the Ki read?
Its Ki is 46300 nM.

With `COc1ccc(-n2cc(C(=O)NCCCCN3CCc4cc(OC)c(OC)cc4C3)nn2)cc1` as the compound, how does the Ki read?
The Ki was 39200 nM.

With `COc1ccc(Cn2cc(C(=O)NCCN3CCc4cc(OC)c(OC)cc4C3)nn2)cc1` as the compound, how does the Ki read?
The Ki was 84500 nM.

Which Ki does the source give for `COc1cc2c(cc1OC)CN(CCCCNC(=O)c1cn(Cc3ccc(O)cc3)nn1)CC2` here?
The Ki was 63500 nM.

Which Ki does the source give for `COc1cc2c(cc1OC)CN(CCCCNC(=O)c1cc(-n3cc(COCCOCCF)nn3)ccc1OC)CC2` here?
Its Ki is 11500 nM.

With `COc1cccc(-n2cc(C(=O)NCCN3CCc4cc(OC)c(OC)cc4C3)nn2)c1` as the compound, how does the Ki read?
Its Ki is 76700 nM.

Which Ki does the source give for `COc1cc2c(cc1OC)CN(CCCCNC(=O)c1cc(C#N)ccc1OCc1cn(CCF)nn1)CC2` here?
The Ki was 14100 nM.

For `COc1cc2c(cc1OC)CN(CCCCNC(=O)c1cn(Cc3ccc(OCCF)cc3)nn1)CC2`, which Ki is on record?
Its Ki is 21500 nM.

Molecular target: not listed separately
Assay: Displacement of [3H]DTG from sigma-2 receptor in rat liver membrane homogenate after 2 hrs by liquid scintillation counting analysis in presence of pentazocine
Format: cell membranes
Settings: not given

With `COc1cc2c(cc1OC)CN(CCCCNC(=O)c1cn(Cc3cccc(OCCF)c3)nn1)CC2` as the compound, how does the Ki read?
Its Ki is 62.1 nM.

Which Ki does the source give for `COc1cc2c(cc1OC)CN(CCCCNC(=O)c1cc(-n3cc(CN(C)C)nn3)ccc1OCCF)CC2` here?
The Ki was 94 nM.

Which Ki does the source give for `COc1ccccc1Cn1cc(C(=O)NCCCCN2CCc3cc(OC)c(OC)cc3C2)nn1` here?
The Ki was 9.7 nM.

For `COc1cccc(-n2cc(C(=O)NCCCCN3CCc4cc(OC)c(OC)cc4C3)nn2)c1`, which Ki is on record?
The Ki was 3 nM.

With `COc1cccc(Cn2cc(C(=O)NCCCCN3CCc4cc(OC)c(OC)cc4C3)nn2)c1` as the compound, how does the Ki read?
Its Ki is 10.7 nM.

Which Ki does the source give for `COc1cc2c(cc1OC)CN(CCCCNC(=O)c1cn(-c3ccc(OCCF)cc3)nn1)CC2` here?
Its Ki is 21.9 nM.

With `COc1ccc(-n2cc(C(=O)NCCCCN3CCc4cc(OC)c(OC)cc4C3)nn2)cc1` as the compound, how does the Ki read?
The Ki was 5.5 nM.

For `COc1ccc(Cn2cc(C(=O)NCCN3CCc4cc(OC)c(OC)cc4C3)nn2)cc1`, which Ki is on record?
Its Ki is 93.2 nM.

Which Ki does the source give for `COc1cc2c(cc1OC)CN(CCCCNC(=O)c1cn(Cc3ccc(O)cc3)nn1)CC2` here?
The Ki was 11.6 nM.

With `COc1cc2c(cc1OC)CN(CCCCNC(=O)c1cc(-n3cc(COCCOCCF)nn3)ccc1OC)CC2` as the compound, how does the Ki read?
Its Ki is 66 nM.

For `COc1cccc(-n2cc(C(=O)NCCN3CCc4cc(OC)c(OC)cc4C3)nn2)c1`, which Ki is on record?
The Ki was 180 nM.

With `COc1cc2c(cc1OC)CN(CCCCNC(=O)c1cc(C#N)ccc1OCc1cn(CCF)nn1)CC2` as the compound, how does the Ki read?
Its Ki is 31.9 nM.

Which Ki does the source give for `COc1cc2c(cc1OC)CN(CCCCNC(=O)c1cn(Cc3ccc(OCCF)cc3)nn1)CC2` here?
The Ki was 48.2 nM.

Tested on: not listed separately
Assay: Selectivity ratio of Ki for sigma-1 receptor in guinea pig brain membrane homogenate to Ki for sigma-2 receptor in rat liver membrane homogenate
Format: cell membranes
Settings: not given

For `COc1cc2c(cc1OC)CN(CCCCNC(=O)c1cn(Cc3cccc(OCCF)c3)nn1)CC2`, which Ratio Ki is on record?
The Ratio Ki was 744.

Which Ratio Ki does the source give for `COc1cc2c(cc1OC)CN(CCCCNC(=O)c1cc(-n3cc(CN(C)C)nn3)ccc1OCCF)CC2` here?
The Ratio Ki was 232.

Which Ratio Ki does the source give for `COc1ccccc1Cn1cc(C(=O)NCCCCN2CCc3cc(OC)c(OC)cc3C2)nn1` here?
Its Ratio Ki is 2120.

Which Ratio Ki does the source give for `COc1cccc(-n2cc(C(=O)NCCCCN3CCc4cc(OC)c(OC)cc4C3)nn2)c1` here?
Its Ratio Ki is 6730.

With `COc1cccc(Cn2cc(C(=O)NCCCCN3CCc4cc(OC)c(OC)cc4C3)nn2)c1` as the compound, how does the Ratio Ki read?
The Ratio Ki was 1180.

With `COc1cc2c(cc1OC)CN(CCCCNC(=O)c1cn(-c3ccc(OCCF)cc3)nn1)CC2` as the compound, how does the Ratio Ki read?
Its Ratio Ki is 2120.

Which Ratio Ki does the source give for `COc1ccc(-n2cc(C(=O)NCCCCN3CCc4cc(OC)c(OC)cc4C3)nn2)cc1` here?
The Ratio Ki was 7120.

With `COc1ccc(Cn2cc(C(=O)NCCN3CCc4cc(OC)c(OC)cc4C3)nn2)cc1` as the compound, how does the Ratio Ki read?
The Ratio Ki was 906.

For `COc1cc2c(cc1OC)CN(CCCCNC(=O)c1cn(Cc3ccc(O)cc3)nn1)CC2`, which Ratio Ki is on record?
Its Ratio Ki is 5480.

With `COc1cc2c(cc1OC)CN(CCCCNC(=O)c1cc(-n3cc(COCCOCCF)nn3)ccc1OC)CC2` as the compound, how does the Ratio Ki read?
Its Ratio Ki is 174.

For `COc1cccc(-n2cc(C(=O)NCCN3CCc4cc(OC)c(OC)cc4C3)nn2)c1`, which Ratio Ki is on record?
Its Ratio Ki is 426.

For `COc1cc2c(cc1OC)CN(CCCCNC(=O)c1cc(C#N)ccc1OCc1cn(CCF)nn1)CC2`, which Ratio Ki is on record?
Its Ratio Ki is 442.

For `COc1cc2c(cc1OC)CN(CCCCNC(=O)c1cn(Cc3ccc(OCCF)cc3)nn1)CC2`, which Ratio Ki is on record?
The Ratio Ki was 447.

Tested on: not listed separately
Assay: Antagonist activity at sigma-2 receptor in mouse EMT6 cells assessed as inhibition of cell proliferation after 48 hrs by MTS assay
Format: cell-based
Settings: EMT6, 48 h
Procedure, shortened: as §1

Which EC50 does the source give for `Fc1ccc(-n2cc(CCCCN3CCC4(CC3)OCc3ccccc34)c3ccccc32)cc1` [SIRAMESINE] here?
Its EC50 is 5300 nM.

With `COc1ccc(-n2cc(C(=O)NCCCCN3CCc4cc(OC)c(OC)cc4C3)nn2)cc1` as the compound, how does the EC50 read?
The EC50 was over 200000 nM.
